Measurements: the EternaBench riboswitch data

System: MS2 coat protein
Assay: apparent Kd, MS2 coat protein; higher = weaker binding; RNA-MaP array; FMN 200 µM where present
Outline: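 Stalled E. coli RNA polymerase produced the designs on Illumina sequencing-chip clusters. SNAP-549-labelled MS2 coat protein was added from 0.7 or 1.5 nM, doubling to 3 µM, without and then with constant ligand, in 100 mM Tris-HCl pH 7.5, 80 mM KCl, 4 mM MgCl2, BSA, DTT, yeast tRNA and Tween-20. The apparent Kd is the median of filtered per-cluster fits of green signal normalised to red-channel RNA signal and control-cluster median Fmax.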

[1] = designed as: OFF switch for flavin mononucleotide, no ligand
[2] = ligand present: flavin mononucleotide, designed as: OFF switch for flavin mononucleotide
[3] = designed as: ON switch for flavin mononucleotide, no ligand
[4] = ligand present: flavin mononucleotide, designed as: ON switch for flavin mononucleotide

Sequence	apparent Kd [1]	apparent Kd [2]	apparent Kd [3]	apparent Kd [4]
GUAUCGUAUGUGAGGAUAUAUUUGUCCUUGGAUUUGUAGAAGGCACAUGAGGAUCACCCAUGUCCUAGUGGUCC	35.1 nM	34.9 nM	–	–
CGAGACCUCACAGGAUAUGCUGGACUUUGUCCAGCAGAAGGGUGAAAACAUGAGGAUCACCCAUGUAUGGUCUCCAAAUUUAAU	–	–	176 nM	13.9 nM
CGAUGACAAAGUCAUCGAUUACGAACAUGAGGAUCACCCAUGUAGGAUAUGCUACUCAAAGAGUAGCAGAAGGACAUGUGUCUU	35.6 nM	155 nM	–	–
GGGUUGGGAGGAUAUCCAAUAUAUGACAUGAGGAUCACCCAUGUUUCCACUCGUACCUCCGGAGAAGGCCCUUCCC	19.3 nM	20 nM	–	–
AAAAUGUAAGGAUAUAGCCGGAACCCAGGGUUUGGACCCGGCUAGAAGGUACAUGAGGAUCACCCAUGUAAGAA	17.2 nM	22.8 nM	–	–
AGUGUCAUCGAGAAGGCCUUAACAUGAGGAUCACCCAUGUUGUAAUAUGGGAGGAUAUCGAUGAUACAGCUACGUUUCGUAGCA	–	–	10.1 nM	5.71 nM
CAAGGGCAUGAGAAGGCAUAAUUUAUAUUACCACAUGUUUACAUGAGGAUCACCCAUGUUACCUAUGAGGAUAUCAUGCCUACA	12.7 nM	10.2 nM	–	–
GUGCAUUACGAGAAGGCGUACUGGUGAAUAUAAAACGACAAAGGUACAUGAGGAUCACCCAUGUACGAGGAUAUCGGUUUGGCU	9.74 nM	29.8 nM	–	–
GGGCCCGGAGGAUAUACAUGAGGAUCACCCAUGUAGGGCUCGGGUAUUUCUGGGUCUUGUAGAAGGCCGGGCCC	16 nM	22.8 nM	–	–
UGUUGUAUUACAGGAUAUCUAUUAUUUUUGUUUAGAGAAGGGUAUUCACAUGAGGAUCACCCAUGUAUAUACGAGGAAGUUGUG	–	–	53.5 nM	61.8 nM
CAAUCUGCAGGAUAUACAUGAGGAUCACCCAUGUAAGGACAAUAAAUAAGAAGAAGAAGUAGAAGGGCAGACAA	30.1 nM	31.8 nM	–	–
GUACCUUAUGAGAAGGCGAUCAUAAAACGUGAUCGAGGAUAUCAUGUAAACAUGAGGAUCACCCAUGUAUGGGUAUUAUGGUAC	–	–	61.7 nM	18.4 nM
AUCAGCUCGUCAGGAUAUACGUCACUGCAUCAGCAGUGUGGUAAGAUCACAUGAGGAUCACCCAUGUAGAAGGGACGAGCUGAU	22.9 nM	139 nM	–	–
GUUUCCAGAGGAUAUGCGAGGGUGUACCUCUAACAGCUCAAACAUGAGGAUCACCCAUGUAGAAGGCUGAUCAU	19.8 nM	18.2 nM	–	–
GAAGCGCUGGAGAAGGGUGAUCAAGUUAUAAACGUGUACAUGAGGAUCACCCAUGUCAGGGAAUCGCAGGAUAUCCAGCUGAAC	–	–	315 nM	42.9 nM
UAUAUAUAGUAAGGAUAUGUAACUAUUUUAUAAACAGAAGGUACUGACAUGAGGAUCACCCAUGUUUUAGUGUGGGCAUGUAGA	86.7 nM	136 nM	–	–
GCUUCGGCUGUGAGGAUAUGGCUUCGGAAAUGAAGUUAGAAGGCACAUGAGGAUCACCCAUGUAAGGUUGAAGU	21.7 nM	17.8 nM	–	–
AGAUGCAUGUAGAAGGGAGGAUCACCAGUGUACUCAGGAUAUACAUGUGGUGACAUGAGGAUCACCCAUGUAUGCCAGAAGUUC	–	–	172 nM	116 nM
AACUUGUCAGGAUAUCUUACAUUUGCAUCAUAGUUACCAUUGGAGAAGGGACAUGAGGAUCACCCAUGUUUGGU	41.3 nM	39.3 nM	–	–
AGUCGGAGCAGAGGAUAUAUACAUGAGGAUCACCCAUGUAAAUGGAAUAGCUGGAAACAGCAAGUAUAGAAGGCUGCUCCGACA	39.5 nM	118 nM	–	–
CUUAUGUGAGGAUAUGGUGUUGGCCACAGGAAAAAGAUUCUCCAGAAGGCACAUGAGGAUCACCCAUGUAGUGA	51.3 nM	120 nM	–	–

Sequence	apparent Kd [1]	apparent Kd [2]	apparent Kd [3]	apparent Kd [4]
ACAUGGAAGCAGGAUAUGCUUGUUUAAUUGUUUGCAGAAGGGCUAACAUGAGGAUCACCCAUGUAAGAGGUCUA	17 nM	29.6 nM	–	–
AGUCCACAUGAGGAUCACCCAUGUCUGGAGAAGACAGGAUAUAAGGAAAAAAAAAAAAACUUAGAAGGGUCAAAAA	–	–	128 nM	69.7 nM
AGUAACAUACUCAACAUGAGGAUCACCCAUGUACUCUCAUGUAAGGAUAUACAAUCGUAUUGAUAGUAGAAGGUACCAAUUAAG	–	–	845 nM	685 nM
CAUGUUAUACAGGAUAUCCGUAUGUAAUUCGUCGGAGAAGGGUAUACAUGAGGAUCACCCAUGUAUUCCUAGCU	16.1 nM	20.8 nM	–	–
GGUCAUCAAGUCAGGAUAUCGUCUGGUCAAUCAGGCGAGAAGGGACAUGAGGAUCACCCAUGUCGACUCAUCAG	33.9 nM	139 nM	–	–
UAGAAUCGAGGAUAUACAUGAGGAUCACCCAUGUGUGGCCAUUUGGUGUGGUCGUCAGGUAGAAGGCGAUUACA	160 nM	15.6 nM	–	–
GGACAUUUACAGAAGGGCAAGUUAGAUCGUGGAUAACACGAUCUGACUUGCAGGAUAUGUUGAACAUGAGGAUCACCCAUGUCC	–	–	12.9 nM	10.8 nM
UUGCUCGUGUGAGGAUAUGCCGCCGUUUCGGCUGCAGAAGGUACUCUUGUACAUGAGGAUCACCCAUGUCUCUGUUGUUUCGUG	–	–	49 nM	43.6 nM
GCAGGUCGAGGAUAUACAUGAGGAUCACCCAUGUAGAUCAACCAGCGAUAGCUGGAAUGUAGAAGGUGACCUGC	15.7 nM	29.4 nM	–	–
GGGCCCGGAGGAUAUACAAUGGGCCCGGGAAAUUGGGCCCUACAUGAGGAUCACCCAUGUAGAAGGUUGGGCCC	12.8 nM	13.6 nM	–	–
GCAUGCGUUCGAGGAUAUCGGUGAGAAACGGAACGAGAAGGCGAUCGAAUGUCUCAUAUUAUGAACAUGAGGAUCACCCAUGUA	–	–	514 nM	131 nM
AGGCACAUCGGAGGAUAUCAUGUAAAUACAUGAGGAUCACCCAUGUCGAUGGAGACAUCGGAGAUUGAGAAGGCCGAUGUACCG	–	–	175 nM	8.44 nM
GAGCCUCCGUAGAAGGCCGCGGAAUCCGAACGCGGAGGAUAUACAUGAGGAUCACCCAUGUGAAAGUGGAACGAUAAAACGCUU	14.7 nM	47.2 nM	–	–
AAUGGGCACCAGAAGGACAUGAGGAUCACCCAUGUAGGAUAUGGGCGUUGAAGAUGUCUGAUCGAGUUGCUGGAAAGAUAUGGG	–	–	311 nM	73.4 nM
AUGAGGUCAGGAUAUGCAUGGCGGGACUUGCGUCGUGGCGUGCAGAAGGGACAUGAGGAUCACCCAUGUGGAGU	152 nM	218 nM	–	–
AAUUAACACCAGAAGGACAUGAGGAUCACCCAUGUAGGAUAUGGGAGUGGGUCCGUUGGAGUUGGCCCGUCUCUGCGGGCUCGA	–	–	79.1 nM	8.95 nM
GGUGCUAUGUAGAAGGCAGAUCUGAUUCAGAUCUGAGGAUAUACAUGAGGAUCACCCAUGUUAUGCACCAGCACGAGAGUGCAC	7.57 nM	13.3 nM	–	–
GUGUACAGAGGAUAUACUGGAGCAUGGAAACAUGCAACUUCACAUGAGGAUCACCCAUGUAGAAGGCUGUACAC	17.6 nM	68.4 nM	–	–
GUAGCUCAUGAGAAGGCGAUCAUGAAACAUGAUCGAGGAUAUCAUGUAAACAUGAGGAUCACCCAUGUAUGGGUAUUAUGCUAC	–	–	126 nM	47.1 nM
GGCCUGCAGCUAGGAUAUGGGCGAUCACAUGAGGAUCACCCAUGUCAACAUCAAAACAAGAUUAACCAGAAGGAGCCGCGAGUU	–	–	26.5 nM	211 nM
CCCUCAACAUGAGGAUCACCCAUGUAGGAUAUCGCUAUUGUAAUCAUGAAACAUGAUUACAAUAGCGAGAAGGACAUAUGUAAA	27.4 nM	140 nM	–	–
